Experimental data: ChEMBL document CHEMBL1130239, “Synthesis and evaluation of (S)-4-(3-(2'-[11C]isopropylamino)-2-hydroxypropoxy) -2H-benzimidazol -2-one ((S)-[11C]CGP 12388) and (S)-4-(3-((1'-[18F]-fluoroisopropyl)amino)-2-hydroxypropoxy) -2H- benzimidazol-2-one ((S)-[18F]fluoro-CGP 12388) for visualization of beta-adrenoceptors with positron …” (J Med Chem, 1997)

Experiments:
[1] = species: Rattus norvegicus; assay: Biodistribution of [11C]-CGP- 12388 (10 minutes post injection) in bone of male wistar rats; assay type: ADME, organism-based, Bone element; details: in vivo
Method in brief: (§1)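 Male Wistar rats (200 ± 20 g) under pentobarbital anesthesia (60 mg/kg ip) got iv saline (controls, n = 4) or 500 μg (±)-propranolol (blocking, n = 4) <1 min before the tracer. Tracer dose was 1 MBq (30 pmol) in 0.3 mL. Rats were killed by heart extirpation at 10 min and tissues counted. Plasma was spun 3 min at 1000g. Uptake is given as DAR, mean ± SD.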

[2] = species: Rattus norvegicus; assay: Biodistribution of [11C]-CGP- 12388 (10 minutes post injection) in cortex of male wistar rats; assay type: ADME, organism-based; details: in vivo; method in brief: as §1
[3] = species: Rattus norvegicus; assay: Biodistribution of [11C]-CGP- 12388 (10 minutes post injection) in fat of male wistar rats; assay type: ADME, organism-based, Adipose tissue; details: in vivo; method in brief: as §1
[4] = species: Rattus norvegicus; assay: Biodistribution of [11C]-CGP- 12388 (10 minutes post injection) in heart of male wistar rats; assay type: ADME, organism-based; details: in vivo; method in brief: as §1
[5] = species: Rattus norvegicus; assay: Biodistribution of [11C]-CGP- 12388 (10 minutes post injection) in intestine of male wistar rats; assay type: ADME, organism-based; details: in vivo; method in brief: as §1
[6] = species: Rattus norvegicus; assay: Biodistribution of [11C]-CGP- 12388 (60 minutes post injection) in red blood cells of male wistar rats; assay type: ADME, organism-based; details: in vivo, 1 h
Method in brief: (§2)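 Wistar males (200 ± 20 g) were given pentobarbital 60 mg/kg ip, plus 15-20 mg/kg if needed before dissection. Saline controls (n = 6) or 500 μg (±)-propranolol iv blocking rats (n = 4) were pretreated <1 min before 1 MBq (30 pmol) tracer in 0.3 mL. Sacrifice and dissection were at 60 min. DAR = (cpm/g tissue)/(injected cpm/g body weight); mean ± SD.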

[7] = species: Rattus norvegicus; assay: Biodistribution of [11C]-CGP- 12388 (60 minutes post injection) in trachea of male wistar rats; assay type: ADME, organism-based; details: in vivo, 1 h; method in brief: as §2
[8] = species: Rattus norvegicus; assay: Biodistribution of [11C]-CGP- 12388 (10 minutes post injection) in kidney of male wistar rats; assay type: ADME, organism-based; details: in vivo; method in brief: as §1
[9] = species: Rattus norvegicus; assay: Biodistribution of [11C]-CGP- 12388 (10 minutes post injection) in liver of male wistar rats; assay type: ADME, organism-based; details: in vivo; method in brief: as §1
[10] = species: Rattus norvegicus; assay: Biodistribution of [11C]-CGP- 12388 (10 minutes post injection) in lung of male wistar rats; assay type: ADME, organism-based; details: in vivo; method in brief: as §1
[11] = species: Rattus norvegicus; assay: Biodistribution of [11C]-CGP- 12388 (10 minutes post injection) in muscle of male wistar rats; assay type: ADME, organism-based, Muscle tissue; details: in vivo; method in brief: as §1
[12] = species: Rattus norvegicus; assay: Biodistribution of [11C]-CGP- 12388 (10 minutes post injection) in plasma of male wistar rats; assay type: ADME, organism-based; details: in vivo; method in brief: as §1
[13] = species: Rattus norvegicus; assay: Biodistribution of [11C]-CGP- 12388 (10 minutes post injection) in red blood cells of male wistar rats; assay type: ADME, organism-based; details: in vivo; method in brief: as §1
[14] = species: Rattus norvegicus; assay: Biodistribution of [11C]-CGP- 12388 (10 minutes post injection) in spleen of male wistar rats; assay type: ADME, organism-based; details: in vivo; method in brief: as §1
[15] = species: Rattus norvegicus; assay: Biodistribution of [11C]-CGP- 12388 (10 minutes post injection) in trachea of male wistar rats; assay type: ADME, organism-based; details: in vivo; method in brief: as §1
[16] = species: Rattus norvegicus; assay: Biodistribution of [11C]-CGP- 12388 (60 minutes post injection) in bone of male wistar rats; assay type: ADME, organism-based, Bone element; details: in vivo, 1 h; method in brief: as §2
[17] = species: Rattus norvegicus; assay: Biodistribution of [11C]-CGP- 12388 (60 minutes post injection) in cortex of male wistar rats; assay type: ADME, organism-based; details: in vivo, 1 h; method in brief: as §2
[18] = species: Rattus norvegicus; assay: Biodistribution of [11C]-CGP- 12388 (60 minutes post injection) in fat of male wistar rats; assay type: ADME, organism-based, Adipose tissue; details: in vivo, 1 h; method in brief: as §2
[19] = species: Rattus norvegicus; assay: Biodistribution of [11C]-CGP- 12388 (60 minutes post injection) in heart of male wistar rats; assay type: ADME, organism-based; details: in vivo, 1 h; method in brief: as §2
[20] = species: Rattus norvegicus; assay: Biodistribution of [11C]-CGP- 12388 (60 minutes post injection) in intestine bone of male wistar rats; assay type: ADME, organism-based; details: in vivo, 1 h, in the assay text read “intestine” for “intestine bone”; method in brief: as §2
[21] = species: Rattus norvegicus; assay: Biodistribution of [11C]-CGP- 12388 (60 minutes post injection) in kidney of male wistar rats; assay type: ADME, organism-based; details: in vivo, 1 h; method in brief: as §2
[22] = species: Rattus norvegicus; assay: Biodistribution of [11C]-CGP- 12388 (60 minutes post injection) in liver of male wistar rats; assay type: ADME, organism-based; details: in vivo, 1 h; method in brief: as §2
[23] = species: Rattus norvegicus; assay: Biodistribution of [11C]-CGP- 12388 (60 minutes post injection) in lung of male wistar rats; assay type: ADME, organism-based; details: in vivo, 1 h; method in brief: as §2
[24] = species: Rattus norvegicus; assay: Biodistribution of [11C]-CGP- 12388 (60 minutes post injection) in muscle of male wistar rats; assay type: ADME, organism-based, Muscle tissue; details: in vivo, 1 h; method in brief: as §2
[25] = species: Rattus norvegicus; assay: Biodistribution of [11C]-CGP- 12388 (60 minutes post injection) in plasma of male wistar rats; assay type: ADME, organism-based; details: in vivo, 1 h; method in brief: as §2
[26] = Partition coefficient (logP); assay type: physicochemical; details: octanol/water
Method in brief: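 50-100 μCi of tracer in 0.1 M phosphate buffer pH 7.4 (5 mL) plus n-octanol (5 mL). Shaken vigorously for 30 min at 37 °C, five mixtures. 100 μL of each layer gamma-counted. log P from the octanol/water count ratio, n = 5. A calculated value was also obtained with Pallas 1.2.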

[27] = species: Rattus norvegicus; assay: Biodistribution of [11C]-CGP- 12388 (60 minutes post injection) in cerebellum of male wistar rats; assay type: ADME, organism-based; details: in vivo, 1 h; method in brief: as §2
[28] = species: Rattus norvegicus; assay: Biodistribution of [11C]-CGP- 12388 (10 minutes post injection) in cerebellum of male wistar rats; assay type: ADME, organism-based; details: in vivo; method in brief: as §1
[29] = species: Rattus norvegicus; assay: Biodistribution of [11C]-CGP- 12388 (60 minutes post injection) in spleen of male wistar rats; assay type: ADME, organism-based; details: in vivo, 1 h; method in brief: as §2

DAR [1]: 0.2
DAR [2]: 0.07
DAR [3]: 0.16
DAR [4]: 0.72
DAR [5]: 0.55
DAR [6]: 0.49
DAR [7]: 0.86
DAR [8]: 2.44
DAR [9]: 1.65
DAR [10]: 1.26
DAR [11]: 0.23
DAR [12]: 0.5
DAR [13]: 0.7
DAR [14]: 0.78
DAR [15]: 0.7
DAR [16]: 0.23
DAR [17]: 0.25
DAR [18]: 0.26
DAR [19]: 0.76
DAR [20]: 1.14
DAR [21]: 0.94
DAR [22]: 0.68
DAR [23]: 0.88
DAR [24]: 0.36
DAR [25]: 0.4
logP [26]: -0.64
DAR [27]: 0.26
DAR [28]: 0.09
DAR [29]: 0.49
Compound: C[11CH](C)NC[C@H](O)COc1cccc2[nH]c(O)nc12
